According to ChEMBL document CHEMBL3085660, “Synthesis and evaluation of new coumarin-pyridine hybrids with promising anti-osteoporotic activities” (Eur J Med Chem, 2013):
Activity calls are given as the source filed them. The rule behind the calls is not given here.

Legend:
[1] = Increase in osteoblastogenesis in mouse Calvarial cells assessed as increase in BMP-2 gene expression at 10 nM by quantitative RT-PCR method relative to untreated-control; format: functional, Calvarial cell
Procedure, shortened: (§1)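 Transcripts of Runx-2, BMP-2 and COL-1 in primary mouse calvarial osteoblasts after compound treatment measured by qPCR, with GAPDH as internal control. Results expressed as fold change over untreated cells.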

[2] = Increase in osteoblastogenesis in mouse Calvarial cells assessed as increase in Runx-2 gene expression at 10 nM by quantitative RT-PCR method relative to untreated-control; format: functional, Calvarial cell; procedure, shortened: as §1
[3] = Increase in mineralization in mouse Calvarial cells assessed as mineralized nodule formation at 10 nM after 21 days using alizarin red-S staining by spectrophotometry relative to untreated-control; format: functional, Calvarial cell
Calvarial cell [4] = experiment: Induction of osteoblast differentiation in mouse Calvarial cells assessed as increase in alkaline phosphatase activity at 10 nM after 48 hrs by spectrophotometry relative to control; format: functional, cell-based
Procedure, shortened: (§2)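 Neonatal mouse calvarial osteoblasts trypsinized at 70–80% confluence, 2 × 10³ cells/well, treated 48 h in differentiation medium (α-MEM, 10% FCS, 10 mM β-glycerophosphate, ascorbic acid), 1 pM to 1 µM. Cells PBS-washed, freeze-thawed (−80 °C then 37 °C, 30 min each). ALP measured with p-nitrophenylphosphate at 405 nm. Mean ± S.D. of three independent experiments versus untreated control.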

[5] = Increase in osteoblastogenesis in mouse Calvarial cells assessed as increase in COL1 gene expression at 100 pM by quantitative RT-PCR method relative to untreated-control; format: functional, Calvarial cell; procedure, shortened: as §1
[6] = Increase in osteoblastogenesis in mouse Calvarial cells assessed as increase in BMP-2 gene expression at 100 pM by quantitative RT-PCR method relative to untreated-control; format: functional, Calvarial cell; procedure, shortened: as §1
[7] = Increase in osteoblastogenesis in mouse Calvarial cells assessed as increase in Runx-2 gene expression at 100 pM by quantitative RT-PCR method relative to untreated-control; format: functional, Calvarial cell; procedure, shortened: as §1
[8] = Increase in mineralization in mouse Calvarial cells assessed as mineralized nodule formation at 100 pM after 21 days using alizarin red-S staining by spectrophotometry relative to untreated-control; format: functional, Calvarial cell
Calvarial cell [9] = experiment: Induction of osteoblast differentiation in mouse Calvarial cells assessed as increase in alkaline phosphatase activity at 100 pM to 1 uM after 48 hrs by spectrophotometry relative to control; format: functional, cell-based; procedure, shortened: as §2
[10] = Increase in osteoblastogenesis in mouse Calvarial cells assessed as increase in BMP-2 gene expression at 1 uM by quantitative RT-PCR method relative to untreated-control; format: functional, Calvarial cell; procedure, shortened: as §1
[11] = Increase in mineralization in mouse Calvarial cells assessed as mineralized nodule formation at 1 uM after 21 days using alizarin red-S staining by spectrophotometry relative to untreated-control; format: functional, Calvarial cell
Calvarial cell [12] = experiment: Induction of osteoblast differentiation in mouse Calvarial cells assessed as increase in alkaline phosphatase activity at 10 nM to 1 uM after 48 hrs by spectrophotometry relative to control; format: functional, cell-based; procedure, shortened: as §2
[13] = Increase in mineralization in mouse Calvarial cells assessed as mineralized nodule formation at 1 pM after 21 days using alizarin red-S staining by spectrophotometry relative to untreated-control; format: functional, Calvarial cell
Calvarial cell [14] = experiment: Induction of osteoblast differentiation in mouse Calvarial cells assessed as increase in alkaline phosphatase activity at 1 to 100 pM after 48 hrs by spectrophotometry relative to control; format: functional, cell-based; procedure, shortened: as §2

## CCOC(=O)c1c(C)nc2c(c1-c1cc(C(C)CC)c3oc(=O)c(C(=O)OC)cc3c1)C(=O)CCC2 (centres undefined)
[1]
  fold change (FC): 4.8
[2]
  fold change (FC): 5.2
[3]
  fold change (FC): 3
Calvarial cell [4]
  Activity: Active

## CCOC(=O)c1cc2cc(-c3c(C(=O)OC)c(C)nc4c3C(=O)CCC4)cc(C(C)CC)c2oc1=O (centres undefined)
[5]
  fold change (FC): 3.1
[6]
  fold change (FC): 2.4
[7]
  fold change (FC): 5
[8]
  fold change (FC): 3.5
Calvarial cell [9]
  Activity: Active

## CCOC(=O)c1c(C)nc(C)c(C(=O)OCC)c1-c1cc(C)c2oc(=O)c(C(=O)OC)cc2c1
[10]
  fold change (FC): 2.5
[11]
  fold change (FC): 2
Calvarial cell [12]
  Activity: Active

## CCOC(=O)c1c(C)nc2c(c1-c1cc(C(C)CC)c3oc(=O)c(C(=O)OCC)cc3c1)C(=O)CC(C)(C)C2 (centres undefined)
[13]
  fold change (FC): 2
Calvarial cell [14]
  Activity: Active
